For 27 compounds, IC50 and inhibition results are on record in ChEMBL document CHEMBL2040839, “Novel cinnamic acid/4-aminoquinoline conjugates bearing non-proteinogenic amino acids: towards the development of potential dual action antimalarials” (Eur J Med Chem, 2012).

Test [1] can be described thus: Inhibition of Plasmodium falciparum falcipain 2 using substrate benzoxycarbonyl-Leu-Arg-7-amino-4-methyl-coumarin preincubated for 30 mins before substrate addition by fluorescence assay. The method, boiled down: (§1)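 Recombinant enzyme (1 nM) incubated with inhibitor at varied concentrations (from 10 mM DMSO stocks) in 100 mM sodium acetate pH 5.5, 10 mM DTT, 30 min at room temperature. Substrate then added at 25 μM final. Fluorescence monitored continuously for 30 min at room temperature; IC50 from curve fitting. FP3 tested only for compounds with FP2 IC50 < 50 μM.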

The next test concerns Plasmodium falciparum. Kind of test: Antiplasmodial activity against chloroquine-resistant blood-stage Plasmodium falciparum W2 after 48 hrs by flow cytometric analysis. The format is functional, organism-based. To be noted: W2, 48 h. The method, boiled down: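 Synchronized ring-stage W2 parasites cultured 48 h with multiple compound concentrations (from 1000× DMSO stocks) in RPMI 1640 with 10% human serum or 0.5% Albumax. Cells then fixed in 1% formaldehyde/PBS pH 7.4 for 48 h at room temperature and stained with YOYO-1 (1 nM) in 0.1% Triton X-100. Parasitemia read by flow cytometry. IC50 taken from percent-of-control parasitemia curves, R2 >0.95.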

For another test, the system named is Heme. Briefly: Inhibition of heme polymerization at 1 mM after 48 hrs by spectrophotometry relative to chloroquine. The method, boiled down:
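Hemin chloride in DMSO (5.2 mg/mL) mixed with compound in DMSO (0.1–1 mM), in triplicate; water or DMSO as negative control, 1 mM CQ as positive. β-hematin formation started with 0.2 M acetate buffer pH 4.4, then 48 h at 37 °C. Pellet washed with DMSO, dissolved in 0.2 M NaOH, diluted 1:6 in 0.1 M NaOH, read at 405 nm.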

A short description of test [2]: Inhibition of Plasmodium falciparum falcipain 3 using substrate benzoxycarbonyl-Leu-Arg-7-amino-4-methyl-coumarin preincubated for 30 mins before substrate addition by fluorescence assay. The method, boiled down: as §1

For the compound `CC(C)C[C@H](NC(=O)[C@H]1O[C@@H]1C(=O)O)C(=O)NCCCCN=C(N)N` [E-64], in test [1], the concentration for half-maximal inhibition (IC50) came to 0.0246 µM.

With `O=C(/C=C/c1ccccc1)Nc1ccnc2cc(Cl)ccc12`, the half-maximal inhibitory concentration (IC50) is > 10 µM in the test with Plasmodium falciparum and > 50 µM in test [1]. Moreover, the inhibition with Heme was < 50%.

For the compound `CC(C)C[C@@H](NC(=O)/C=C/c1ccc(F)cc1)C(=O)N[C@H](CCc1ccccc1)C(=O)Nc1ccnc2cc(Cl)ccc12`, the values for the IC50 (in the test with Plasmodium falciparum; in test [1]) were 4.67 µM and 50 µM, respectively. For the same compound, the inhibition in the test with Heme is < 50%.

As to `CC(C)c1ccc(/C=C/C(=O)Nc2ccnc3cc(Cl)ccc23)cc1`, the IC50 with Plasmodium falciparum is > 10 µM; in test [1] it was > 50 µM. In addition, the inhibition in the test with Heme was < 50%.

Turning to `O=C(/C=C/c1cccc([N+](=O)[O-])c1)Nc1ccnc2cc(Cl)ccc12`, the IC50 was > 10 µM in the test with Plasmodium falciparum, > 50 µM in test [2] and 14.2 µM in test [1]. The inhibition in the test on Heme is < 50%.

In the case of `O=C(/C=C/c1cccc(F)c1)Nc1ccnc2cc(Cl)ccc12`, the IC50 in the test on Plasmodium falciparum is > 10 µM; in test [1], > 50 µM. The inhibition in the test on Heme was < 50%.

Take `CC(C)C[C@@H](NC(=O)/C=C/c1ccc(N)cc1)C(=O)N[C@H](CCc1ccccc1)C(=O)Nc1ccnc2cc(Cl)ccc12`: the IC50 is 3.28 µM in the test on Plasmodium falciparum, > 50 µM in test [2] and 20.3 µM in test [1]. In addition, the inhibition in the test on Heme was > 75%.

For the compound `O=C(/C=C/c1ccc(Cl)cc1)Nc1ccnc2cc(Cl)ccc12`, the IC50 is > 10 µM in the test with Plasmodium falciparum, > 50 µM in test [2] and 41.3 µM in test [1]. Besides, the inhibition in the test with Heme is < 50%.

For the compound `CC(C)C[C@@H](NC(=O)/C=C/c1ccccc1[N+](=O)[O-])C(=O)N[C@H](CCc1ccccc1)C(=O)Nc1ccnc2cc(Cl)ccc12`, the figures for the 50% inhibitory concentration (IC50) (in the test on Plasmodium falciparum; in test [1]) were 1.66 µM and > 50 µM, respectively. Further, the inhibition with Heme turned out to be 50%.

`CC(C)C[C@@H](NC(=O)/C=C/c1ccc(Cl)cc1)C(=O)N[C@H](CCc1ccccc1)C(=O)Nc1ccnc2cc(Cl)ccc12`: the half-maximal inhibitory concentration (IC50) with Plasmodium falciparum was 2.89 µM; in test [1], > 50 µM. Moreover, in the test on Heme, the inhibition was < 50%.

Turning to `O=C(/C=C/c1ccccc1[N+](=O)[O-])Nc1ccnc2cc(Cl)ccc12`, the IC50 in the test with Plasmodium falciparum is > 10 µM; in test [2], > 50 µM; in test [1] it was 23.6 µM. Further, the inhibition in the test with Heme was < 50%.

For the compound `O=C(/C=C/c1ccc(Br)cc1)Nc1ccnc2cc(Cl)ccc12`, the IC50 is > 10 µM with Plasmodium falciparum, > 50 µM in test [2] and 33.1 µM in test [1]. The inhibition with Heme was < 50%.

Take `CCN(CC)CCCC(C)Nc1ccnc2cc(Cl)ccc12` (centres undefined): the inhibition in the test with Heme was > 75%.

Turning to `Cc1ccc(/C=C/C(=O)Nc2ccnc3cc(Cl)ccc23)cc1`, the IC50 in the test with Plasmodium falciparum is > 10 µM; in test [2] it was > 50 µM; in test [1], 28.5 µM. Moreover, the inhibition with Heme was < 50%.

For the compound `CC(C)C[C@@H](NC(=O)/C=C/c1cccc([N+](=O)[O-])c1)C(=O)N[C@H](CCc1ccccc1)C(=O)Nc1ccnc2cc(Cl)ccc12`, the figures for the IC50 (in the test on Plasmodium falciparum; in test [2]; in test [1]) were 2.1 µM, > 50 µM and 28.1 µM, respectively. Moreover, in the test on Heme, the inhibition is < 50%.

As to `O=C(/C=C/c1ccc([N+](=O)[O-])cc1)Nc1ccnc2cc(Cl)ccc12`, the half-inhibitory concentration (IC50) in the test on Plasmodium falciparum is > 10 µM; in test [1], > 50 µM. The inhibition with Heme was < 50%.

For the compound `CC(C)C[C@@H](NC(=O)/C=C/c1ccc(Br)cc1)C(=O)N[C@H](CCc1ccccc1)C(=O)Nc1ccnc2cc(Cl)ccc12`, the IC50 was 2.55 µM in the test with Plasmodium falciparum, > 50 µM in test [2] and 48.3 µM in test [1]. Also, the inhibition with Heme was < 50%.

As to `CC(C)C[C@@H](NC(=O)/C=C/c1ccc([N+](=O)[O-])cc1)C(=O)N[C@H](CCc1ccccc1)C(=O)Nc1ccnc2cc(Cl)ccc12`, the IC50 with Plasmodium falciparum was 1.23 µM; in test [1] it was > 50 µM. The inhibition with Heme is > 75%.

With `COc1ccc(/C=C/C(=O)N[C@H](CC(C)C)C(=O)N[C@H](CCc2ccccc2)C(=O)Nc2ccnc3cc(Cl)ccc23)cc1`, the half-inhibitory concentration (IC50) with Plasmodium falciparum was 10.8 µM; in test [1], > 50 µM. For the same compound, the inhibition in the test with Heme came to 50%.

In turn, `C[C@@H]1CC[C@H]2[C@@H](C)C(=O)O[C@@H]3O[C@@]4(C)CC[C@@H]1[C@]32OO4` [ARTEMISININ] yielded an IC50 in the test with Plasmodium falciparum of 0.00876 µM.

As for `CC(C)C[C@@H](NC(=O)/C=C/c1ccc(C(C)C)cc1)C(=O)N[C@H](CCc1ccccc1)C(=O)Nc1ccnc2cc(Cl)ccc12`, the IC50 was 0.83 µM in the test with Plasmodium falciparum and > 50 µM in test [1]. Further, in the test with Heme, the inhibition is < 50%.

For the compound `O=C(/C=C/c1ccc(F)cc1)Nc1ccnc2cc(Cl)ccc12`, the half-maximal inhibitory concentration (IC50) is > 10 µM in the test on Plasmodium falciparum and > 50 µM in test [1]. Moreover, the inhibition in the test on Heme is < 50%.

As for `CC(C)C[C@H](NC(=O)/C=C/c1ccccc1)C(=O)N[C@@H](CCc1ccccc1)C(=O)Nc1ccnc2cc(Cl)ccc12`, the IC50 in the test on Plasmodium falciparum amounted to 8 µM; in test [1] it was 50 µM.

As for `CC(C)C[C@@H](NC(=O)/C=C/c1ccccc1)C(=O)N[C@H](CCc1ccccc1)C(=O)Nc1ccnc2cc(Cl)ccc12`, the values for the IC50 (in the test on Plasmodium falciparum; in test [2]; in test [1]) were 4.89 µM, > 50 µM and 19.6 µM, respectively. In the test on Heme, the inhibition is < 50%.

Turning to `Cc1ccc(/C=C/C(=O)N[C@H](CC(C)C)C(=O)N[C@H](CCc2ccccc2)C(=O)Nc2ccnc3cc(Cl)ccc23)cc1`, the concentration for half-maximal inhibition (IC50) is 1.96 µM with Plasmodium falciparum and > 50 µM in test [1]. In the test on Heme, the inhibition was > 75%.

With `CC(C)C[C@@H](NC(=O)/C=C/c1cccc(F)c1)C(=O)N[C@H](CCc1ccccc1)C(=O)Nc1ccnc2cc(Cl)ccc12`, the values for the IC50 (in the test with Plasmodium falciparum; in test [2]; in test [1]) were 5.43 µM, > 50 µM and 23.1 µM, respectively. For the same compound, the inhibition with Heme was < 50%.

Regarding `COc1ccc(/C=C/C(=O)Nc2ccnc3cc(Cl)ccc23)cc1`, the half-inhibitory concentration (IC50) with Plasmodium falciparum was > 10 µM; in test [1] it was > 50 µM. In the test on Heme, the inhibition is < 50%.
